The record followed here is ChEMBL document CHEMBL1153932, “Hybrid alpha-bromoacryloylamido chalcones. Design, synthesis and biological evaluation” (Bioorg Med Chem Lett, 2009).

As usually defined, the IC50 is the point on the concentration scale where inhibition reaches its midpoint. What is called inhibition is the share of the control response that was lost under treatment. For orientation: IC75 means the concentration needed for an effect of 75%. Low values mean greater potency, high ones weaker potency.

For one series, the system named is L1210. In words: Antiproliferative activity against mouse L1210 cells after 48 hrs by Coulter counting analysis. In kind it is functional, cell-based. To be noted: L1210, 48 h.
A further series concerns FM3A. In words: Antiproliferative activity against mouse FM3A cells after 48 hrs by Coulter counting analysis. In kind it is functional, cell-based.
Another series concerns MOLT-4. As to the kind of experiment: Antiproliferative activity against human MOLT4 cells after 48 hrs by Coulter counting analysis. In kind it is functional, cell-based. To be noted: MOLT-4, 48 h.
The next series deals with CCRF-CEM. As to the kind of experiment: Antiproliferative activity against human CEM cells after 48 hrs by Coulter counting analysis. In kind it is cell-based.
The test system of another series is HeLa. In words: Antiproliferative activity against human HeLa cells after 48 hrs by Coulter counting analysis. In kind it is functional, cell-based.
In series [1] the test system is K562. In words: Induction of apoptosis in human K562 cells assessed as phosphatidylserine externalization up to 3 uM after 24 hrs using annexin-V-FITC staining by flow cytometry. In kind it is functional, cell-based.
Series [2] relates to K562. In words: Induction of apoptosis in human K562 cells assessed as phosphatidylserine externalization up to 3 uM after 48 hrs using annexin-V-FITC staining by flow cytometry. In kind it is functional, cell-based. A general note: Flow cytometry measures light scatter and fluorescence of single cells or particles in a stream.
Series [3] can be described thus: Inhibition of bovine brain tubulin polymerization. Details: species or system Bos taurus.
The species entered for another series is Bos taurus. As to the kind of experiment: Displacement of [3H]colchicine from bovine brain tubulin at 50 uM. On the technique in general: In a radioligand displacement assay an active substance lowers the binding of a labelled ligand.
Series [4] has as its system K562. As to the kind of experiment: Antiproliferative activity against human K562 cells after 48 hrs by Coulter counting analysis. In kind it is functional, cell-based. Conditions: K562, 48 h.
The subject of series [5] is K562. In words: Cell cycle arrest in human K562 cells assessed as accumulation at subG1 phase at IC75 after 72 hrs using propidium iodide staining by flow cytometry. In kind it is functional. In short, it runs like this: (§1)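 K562 cells were cultured 72 h with or without compound, then stained with propidium iodide and analysed by flow cytometry. The proportions of cells in sub-G1, G0–G1, S and G2-M were read from DNA histograms and compared with untreated controls.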

In series [6] the test system is K562. As to the kind of experiment: Cell cycle arrest in human K562 cells assessed as accumulation at G0-G1 phase at IC75 after 72 hrs using propidium iodide staining by flow cytometry. In kind it is functional. The gist of the method: as §1
In series [7] the test system is K562. In words: Cell cycle arrest in human K562 cells assessed as accumulation at S phase at IC75 after 72 hrs using propidium iodide staining by flow cytometry. In kind it is functional. In short, it runs like this:
as §1

Series [8] relates to K562. As to the kind of experiment: Cell cycle arrest in human K562 cells assessed as accumulation at G2-M phase at IC75 after 72 hrs using propidium iodide staining by flow cytometry. In kind it is functional. The gist of the method:
as §1

Series [9] can be described thus: Solubility of the compound. In kind it is physicochemical.
For series [10], the system named is K562. In words: Induction of apoptosis in human K562 cells assessed as phosphatidylserine externalization at 0.2 uM after 3 days using annexin-V-FITC staining by flow cytometry. In kind it is functional, cell-based.
The test system of series [11] is K562. In words: Induction of apoptosis in human K562 cells assessed as increase in mitochondrial mass at […] after 48 hrs using 10-N-nonyl acridine orange staining by flow cytometry. In kind it is functional, cell-based.
The subject of series [12] is K562. In words: Induction of apoptosis in human K562 cells assessed as caspase 3 activation at 0.6 uM after 24 hrs by flow cytometry. In kind it is functional, cell-based. In short, it runs like this: (§2)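 K562 cells were treated with compound for 24 h and 48 h, then harvested. Cells were stained with a FITC-conjugated monoclonal antibody against the active fragment of human caspase-3 and analysed by flow cytometry against untreated controls.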

The subject of series [13] is K562. As to the kind of experiment: Induction of apoptosis in human K562 cells assessed as caspase 3 activation at 0.6 uM after 48 hrs by flow cytometry. In kind it is functional, cell-based. In short, it runs like this: as §2
In series [14] the test system is K562. In words: Induction of apoptosis in human K562 cells assessed as caspase 3 activation at 1.25 uM after 24 hrs by flow cytometry. In kind it is functional, cell-based. In short, it runs like this: as §2
Series [15] deals with K562. As to the kind of experiment: Induction of apoptosis in human K562 cells assessed as caspase 3 activation at 1.25 uM after 48 hrs by flow cytometry. In kind it is functional, cell-based. The gist of the method:
as §2

Each structure is given as a SMILES string. Active and inactive are the calls of the source. The rule behind the calls is not given here.

In the case of `C=C(Br)C(=O)Nc1ccc(C(=O)/C=C/c2ccc(N(C)C)cc2)cc1`, the IC50 stood at 1900 nM in the series with L1210; 2800 nM in the series on FM3A; 1300 nM with MOLT-4; 1500 nM in the series on CCRF-CEM; 610 nM in the series with HeLa. Further, the result with K562 [1] and in the series with K562 [2] was Active.

On to `C=C(Br)C(=O)Nc1ccc(C(=O)/C=C/c2ccccc2OC)cc1`, for which the IC50 in the series on L1210 came to 1700 nM; in the series on FM3A, 370 nM; in the series on MOLT-4, 240 nM; in the series with CCRF-CEM, 580 nM; with HeLa, 1300 nM; in series [3], 8.3 µM. Further, in the series listed under Bos taurus, the inhibition was determined as 37%. The same molecule showed an IC75 in the series on K562 [4] of 2.94 µM. The Activity in the series with K562 [5] was 83.4%; in the series on K562 [6], 6.4%; in the series with K562 [7], 6.3%; in the series on K562 [8], 3.9%. Further, the solubility result in [9] is “Insoluble”.

`C=C(Br)C(=O)Nc1ccc(C(=O)/C=C/c2ccc(OC)cc2)cc1`: the IC50 in the series with L1210 is 900 nM; in the series on FM3A it was 1000 nM; with MOLT-4, 610 nM; in the series on CCRF-CEM it was 1100 nM; in the series with HeLa, 310 nM; in series [3], greater than 40 µM. Also, the 75% effect level with K562 [4] (IC75) was put at 1.14 µM. The Activity with K562 [5] came to 68.2%; with K562 [6], 11%; in the series on K562 [7], 11.6%; in the series on K562 [8], 9.2%. In addition, the solubility result in [9] was “Insoluble”.

For `C=C(Br)C(=O)Nc1ccc(/C=C/C(=O)c2cccs2)cc1`, the IC50 in the series on L1210 was 250 nM; with FM3A, 520 nM; in the series with MOLT-4, 550 nM; in the series on CCRF-CEM it was 730 nM; in the series on HeLa, 340 nM; in series [3], greater than 40 µM. For the same molecule, it took 0.82 µM to reach the 75% level with K562 [4] (IC75). Besides, the Activity in the series with K562 [5] turned out to be 42.8%; in the series on K562 [6], 17%; in the series on K562 [7], 23.2%; in the series with K562 [8] it was 17%. The solubility entry in [9] is reported as “Insoluble”.

Regarding `C=C(Br)C(=O)Nc1ccc(C(=O)/C=C/c2cccc(OC)c2OC)cc1`, the IC50 is 1100 nM in the series with L1210; 550 nM in the series with FM3A; 490 nM with MOLT-4; 710 nM in the series with CCRF-CEM; 380 nM with HeLa; greater than 40 µM in [3]. The molecule further gave an IC75 with K562 [4] of 0.64 µM. For the same molecule, the Activity in the series with K562 [5] was 48.4%; in the series with K562 [6] it was 22.3%; with K562 [7], 15.2%; with K562 [8] it was 14.1%. Besides, in series [9], the solubility result is on record as “Insoluble”.

Turning to `C=C(Br)C(=O)Nc1ccc(/C=C/C(=O)c2ccc(Br)cc2)cc1`, the IC50 in the series with L1210 was 620 nM; in the series with FM3A, 1100 nM; in the series on MOLT-4, 680 nM; in the series with CCRF-CEM, 990 nM; in the series on HeLa, 1000 nM; in series [3], greater than 40 µM. The IC75 with K562 [4] was 0.84 µM. Also, the Activity with K562 [5] was determined as 20.4%; with K562 [6] it was 35.9%; in the series with K562 [7], 27.5%; in the series on K562 [8] it was 16.2%. For the same molecule, the solubility result in series [9] was “Insoluble”.

In the case of `C=C(Br)C(=O)Nc1ccc(C(=O)/C=C/c2ccccc2)cc1`, the IC50 in the series with L1210 is 880 nM; with FM3A, 690 nM; with MOLT-4 it was 500 nM; in the series with CCRF-CEM, 1500 nM; in the series with HeLa it was 960 nM; in series [3], greater than 40 µM. In the series on K562 [4], this molecule showed an IC75 of 2.77 µM. Further, the Activity in the series with K562 [5] was determined as 47.6%; in the series with K562 [6], 23%; with K562 [7], 16.4%; with K562 [8] it was 13%. Also, in [9], the solubility result is listed as “Insoluble”.

On to `C=C(Br)C(=O)Nc1ccc(C(=O)/C=C/c2ccc(OC)c(OC)c2OC)cc1`, for which the IC50 with L1210 was 630 nM; with FM3A, 530 nM; in the series with MOLT-4 it was 680 nM; in the series on CCRF-CEM, 840 nM; with HeLa, 510 nM; in series [3], greater than 40 µM. For the same molecule, the IC50 in the series on K562 [4] came out at 200 nM. Moreover, it took 0.71 µM to reach the 75% level in the series with K562 [4] (IC75). Besides, the Activity in the series on K562 [5] is recorded as 57.8%; in the series with K562 [6] it was 13.7%; in the series on K562 [7], 14.9%; with K562 [8], 13.6%. Further, the result in the series with K562 [10] was Active. Besides, in series [9], the solubility entry is recorded as “Insoluble”.

On to `C=C(Br)C(=O)Nc1ccc(/C=C/C(=O)c2ccc(OCC)cc2)cc1`, for which the IC50 with L1210 was 240 nM; in the series on FM3A it was 680 nM; in the series with MOLT-4, 610 nM; in the series on CCRF-CEM, 750 nM; in the series on HeLa, 750 nM; in series [3] it was greater than 40 µM. Besides, the IC75 in the series with K562 [4] was determined as 0.85 µM. Besides, the Activity was 52.3% with K562 [5], 16.5% in the series with K562 [6], 19.6% in the series on K562 [7] and 11.6% in the series with K562 [8]. For the same molecule, the outcome in the series with K562 [11], with K562 [12], in the series on K562 [13], in the series on K562 [14] and with K562 [15] was Active. The solubility result in [9] is listed as “Insoluble”.
